Laboratory results: ChEMBL document CHEMBL5321243, “The Cytotoxic Cardiac Glycoside (-)-Cryptanoside A from the Stems of Cryptolepis dubia and Its Molecular Targets” (J Nat Prod, 2023)
The source made the active and inactive calls. The rule behind the calls is not given here.

Legend:
HT-29 = experiment: Cytotoxicity against human HT-29 cells incubated for 72 hrs by Cell titer blue assay; assay type: functional, cell-based; details: HT-29, 72 h
In short: (§1)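 Cells grown in RPMI 1640 with 10% FBS, penicillin and streptomycin at 37 °C, 5% CO₂; 5,000 log-phase cells per well seeded, left overnight, then exposed 72 h to serial dilutions from DMSO (DMSO vehicle; paclitaxel positive control). Viability read by CellTiter-Blue absorbance; IC50 relative to vehicle by nonlinear regression; triplicate, three independent experiments.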

OVCAR-5 = experiment: Cytotoxicity against human OVCAR-5 cells incubated for 72 hrs by Cell titer blue assay; assay type: functional, cell-based; details: OVCAR-5, 72 h; in short: as §1
OVCAR-3 = experiment: Cytotoxicity against human OVCAR-3 cells incubated for 72 hrs by Cell titer blue assay; assay type: functional, cell-based; details: OVCAR-3, 72 h; in short: as §1
MDA-MB-231 [1] = experiment: Upregulation of p-Akt expression in human MDA-MB-231 cells at 0.5 uM incubated for 5 hrs by Western blot analysis; assay type: functional, cell-based
In short: (§2)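 MDA-MB-231 cells in DMEM with 10% FBS and antibiotics, seeded overnight, then exposed to 0.5 µM or 0.48 µM (from DMSO) for 5 h at 37 °C. Cells washed in cold PBS, lysed in RIPA with EDTA and protease inhibitors; equal protein immunoblotted for p-Akt or NF-κB p50, normalized to β-actin; n = 3, t test versus control.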

MDA-MB-231 [2] = experiment: Effect on NF-kappaB p52 expression in human MDA-MB-231 cells at 1 to 10 uM incubated for 72 hrs by Western blot analysis; assay type: functional, cell-based; details: dose 1-10 µM
In short: (§3)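 MDA-MB-231 cells in DMEM with 10% FBS, penicillin and streptomycin; 5,000 cells per well seeded, left overnight, then exposed to 1.0, 5.0 or 10.0 µM (from DMSO) for 72 h at 37 °C. Surviving cells lysed in RIPA with 1 mM EDTA and protease inhibitors; equal protein (BCA) immunoblotted, signals normalized to β-actin; three independent experiments, t test versus control.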

[3] = target: Sodium/potassium-transporting ATPase (Sus scrofa); experiment: Inhibition of NA+/K+ ATPase (porcine cerebral cortex) activity incubated for 15 mins in presence of ATP by ADP-Glo assay
MDA-MB-435 = experiment: Cytotoxicity against human MDA-MB-435 cells incubated for 72 hrs by Cell titer blue assay; assay type: functional, cell-based; details: MDA-MB-435, 72 h; in short: as §1
MDA-MB-231 [4] = experiment: Upregulation of Akt expression in human MDA-MB-231 cells at 1 to 10 uM incubated for 72 hrs by Western blot analysis; assay type: functional, cell-based; details: dose 1-10 µM; in short: as §3
[5] = Cytotoxicity against human FT194 cells incubated for 72 hrs by Cell titer blue assay; assay type: functional, cell-based; details: FT194, 72 h; in short: as §1
MDA-MB-231 [6] = experiment: Effect on PI3K expression in human MDA-MB-231 cells at 1 to 10 uM incubated for 72 hrs by Western blot analysis; assay type: functional, cell-based; details: dose 1-10 µM; in short: as §3
MDA-MB-231 [7] = experiment: Downregulation of NF-kappaB p50 expression in human MDA-MB-231 cells at 0.5 uM incubated for 5 hrs by Western blot analysis; assay type: functional, cell-based; in short: as §2
MDA-MB-231 [8] = experiment: Downregulation of NF kappaB p50 expression in human MDA-MB-231 cells at 1 to 10 uM incubated for 72 hrs by Western blot analysis; details: dose 1-10 µM
MDA-MB-231 [9] = experiment: Upregulation of NF kappaB p65 expression in human MDA-MB-231 cells at 1 to 10 uM incubated for 72 hrs by Western blot analysis; assay type: functional, cell-based; details: dose 1-10 µM; in short: as §3
MDA-MB-231 [10] = experiment: Downregulation of NF kappaB p52 expression in human MDA-MB-231 cells at 5 to 10 uM incubated for 72 hrs by Western blot analysis; assay type: functional, cell-based; details: dose 5-10 µM; in short: as §3
MDA-MB-231 [11] = experiment: Cytotoxicity against human MDA-MB-231 cells incubated for 72 hrs by Cell titer blue assay; assay type: functional, cell-based; details: MDA-MB-231, 72 h; in short: as §1
MDA-MB-231 [12] = experiment: Downregulation of NF-kappaB p50 expression in human MDA-MB-231 cells at 0.48 uM incubated for 5 hrs by Western blot analysis; assay type: functional, cell-based; in short: as §2
MDA-MB-231 [13] = experiment: Upregulation of p-Akt expression in human MDA-MB-231 cells at 0.48 uM incubated for 5 hrs by Western blot analysis; assay type: functional, cell-based; in short: as §2

| IC50 [3] [nM] | SMILES | IC50 (HT-29) [nM] | IC50 (OVCAR-5) [nM] | IC50 (OVCAR-3) [nM] | Activity (MDA-MB-231 [1]) | Activity (MDA-MB-231 [2]) | IC50 (MDA-MB-435) [nM] | Activity (MDA-MB-231 [4]) | IC50 [5] [nM] | Activity (MDA-MB-231 [6]) | Activity (MDA-MB-231 [7]) | Activity (MDA-MB-231 [8]) | Activity (MDA-MB-231 [9]) | Activity (MDA-MB-231 [10]) | IC50 (MDA-MB-231 [11]) [nM] | Activity (MDA-MB-231 [12]) | Activity (MDA-MB-231 [13]) |
| --- | --- | --- | --- | --- | --- | --- | --- | --- | --- | --- | --- | --- | --- | --- | --- | --- | --- |
|  | CC(=O)O[C@H]1C(=O)[C@@]2(C)[C@H]([C@H](OC(=O)c3ccccc3)[C@]3(O)C[C@H](OC(=O)[C@H](O)[C@@H](NC(=O)c4ccccc4)c4ccccc4)C(C)=C1C3(C)C)[C@]1(OC(C)=O)CO[C@@H]1C[C@@H]2O [PACLITAXEL] | 3400 | 7300 | 4.9 |  |  |  |  |  |  |  |  |  |  |  |  |  |
| 1200 | CO[C@H]1C[C@H](O[C@H]2CC[C@]3(C)C4[C@H](O)C(=O)[C@]5(C)[C@@H](C6=CC(=O)OC6)CC[C@]5(O)[C@@]45O[C@H]5C[C@@H]3C2)O[C@@H](C)[C@@H]1O (stereo not given in full) | 220 | 440 | 140 | Active | inactive | 200 | Active | 1100 | inactive | inactive | Active | Active | Active | 500 |  |  |
|  | C[C@H]1O[C@@H](O[C@H]2[C@@H](O)C[C@H](O[C@H]3[C@@H](O)C[C@H](O[C@H]4CC[C@@]5(C)[C@H](CC[C@@H]6[C@@H]5C[C@@H](O)[C@]5(C)[C@@H](C7=CC(=O)OC7)CC[C@]65O)C4)O[C@@H]3C)O[C@@H]2C)C[C@H](O)[C@@H]1O |  |  |  |  | inactive |  | Active |  | inactive |  | Active | Active |  |  | inactive | Active |
